The results in this text go back to ChEMBL document CHEMBL1144326, “Exploring the active site of phenylethanolamine N-methyltransferase with 3-hydroxyethyl- and 3-hydroxypropyl-7-substituted-1,2,3,4-tetrahydroisoquinolines” (Bioorg Med Chem Lett, 2005).

In test [1] the target is T1, Alpha-2A adrenergic receptor (Homo sapiens, UniProt P08913).
T1 sequence (P08913 whole entry): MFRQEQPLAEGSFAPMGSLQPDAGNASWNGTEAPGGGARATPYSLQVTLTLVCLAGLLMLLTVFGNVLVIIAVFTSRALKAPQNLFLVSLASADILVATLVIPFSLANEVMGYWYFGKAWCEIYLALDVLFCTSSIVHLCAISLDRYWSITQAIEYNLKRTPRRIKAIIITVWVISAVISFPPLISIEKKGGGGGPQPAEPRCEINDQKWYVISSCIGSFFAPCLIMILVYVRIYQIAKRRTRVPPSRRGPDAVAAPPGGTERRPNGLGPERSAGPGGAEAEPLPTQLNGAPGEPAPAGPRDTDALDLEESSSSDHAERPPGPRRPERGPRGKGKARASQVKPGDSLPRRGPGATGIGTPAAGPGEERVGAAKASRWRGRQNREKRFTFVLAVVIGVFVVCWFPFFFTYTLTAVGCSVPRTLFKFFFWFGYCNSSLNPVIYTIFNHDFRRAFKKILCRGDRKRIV
Nature of the test: Binding affinity against human alpha 2A adrenergic receptor in CHO cells using [3H]RX-821002 as radioligand. The test is classed as cell-based. The method in brief: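 Membranes from CHO cells stably transfected with human α2A-adrenoceptor; [³H]RX821002 at 0.2 nM as radioligand; nonspecific binding defined with (−)-norepinephrine; displacement of radioligand measured.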

Test [2] concerns the target T2, Adrenergic receptor alpha-2 (Rattus norvegicus, UniProt P22086+P19328+P22909).
T2 sequence (P22086 whole entry): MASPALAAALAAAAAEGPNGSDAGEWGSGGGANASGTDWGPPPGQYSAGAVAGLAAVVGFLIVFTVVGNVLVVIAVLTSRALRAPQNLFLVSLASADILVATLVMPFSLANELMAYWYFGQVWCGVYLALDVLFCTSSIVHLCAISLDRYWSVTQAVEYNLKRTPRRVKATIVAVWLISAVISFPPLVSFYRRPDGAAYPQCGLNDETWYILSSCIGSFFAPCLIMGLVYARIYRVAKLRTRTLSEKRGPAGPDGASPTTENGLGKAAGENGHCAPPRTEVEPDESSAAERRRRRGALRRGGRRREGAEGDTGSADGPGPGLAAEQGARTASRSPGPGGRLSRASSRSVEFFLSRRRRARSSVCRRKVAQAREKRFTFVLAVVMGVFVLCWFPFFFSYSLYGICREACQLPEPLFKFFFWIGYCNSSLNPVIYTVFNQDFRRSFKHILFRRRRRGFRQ
T2 sequence (P19328 whole entry): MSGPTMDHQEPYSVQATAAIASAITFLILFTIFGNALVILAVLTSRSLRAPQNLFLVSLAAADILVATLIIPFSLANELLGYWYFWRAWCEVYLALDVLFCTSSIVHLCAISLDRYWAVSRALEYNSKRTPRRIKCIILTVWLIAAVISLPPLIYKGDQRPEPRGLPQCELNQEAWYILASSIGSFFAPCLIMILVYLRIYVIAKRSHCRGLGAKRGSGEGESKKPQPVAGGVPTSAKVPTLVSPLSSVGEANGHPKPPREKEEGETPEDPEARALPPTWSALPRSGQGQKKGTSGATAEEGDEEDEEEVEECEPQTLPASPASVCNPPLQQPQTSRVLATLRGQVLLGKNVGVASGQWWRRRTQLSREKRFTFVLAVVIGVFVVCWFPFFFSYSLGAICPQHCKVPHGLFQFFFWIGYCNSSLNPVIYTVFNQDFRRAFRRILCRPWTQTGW
T2 sequence (P22909 whole entry): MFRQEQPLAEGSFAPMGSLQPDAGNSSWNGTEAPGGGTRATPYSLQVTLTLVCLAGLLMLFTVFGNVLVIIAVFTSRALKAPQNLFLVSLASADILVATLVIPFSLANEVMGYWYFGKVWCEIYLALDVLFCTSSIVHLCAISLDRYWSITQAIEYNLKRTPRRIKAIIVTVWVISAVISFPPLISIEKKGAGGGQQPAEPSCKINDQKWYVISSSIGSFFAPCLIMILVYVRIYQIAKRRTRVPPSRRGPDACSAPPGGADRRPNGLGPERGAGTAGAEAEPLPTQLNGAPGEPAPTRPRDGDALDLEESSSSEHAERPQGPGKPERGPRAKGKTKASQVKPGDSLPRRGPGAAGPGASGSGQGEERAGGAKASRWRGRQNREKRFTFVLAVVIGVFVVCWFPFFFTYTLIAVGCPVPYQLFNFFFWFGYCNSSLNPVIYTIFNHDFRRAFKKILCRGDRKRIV
Nature of the test: Binding affinity against alpha 2 adrenergic receptor in rat cortex using [3H]clonidine as radioligand. The test is classed as tissue-based.

Structures are written as SMILES.

As a reminder, the pKi is −log10 of the Ki, conventionally taken in molar units. Read a low pKi as a high Ki. With `O=[N+]([O-])c1ccc2c(c1)CNC(C(F)(F)F)C2` (centres undefined), the pKi in test [1] was determined as 3.4.
Still for that read-out and setting: as for `FC(F)(F)C1Cc2ccc(Br)cc2CN1` (centres undefined), the figure is 4.35; as for `O=[N+]([O-])c1ccc2c(c1)CNC(C(F)F)C2` (centres undefined), 3.6.
As usually defined, the Ki is a dissociation constant, usually derived from enzyme kinetics or from competition with a known ligand. In test [2], `O=[N+]([O-])c1ccc2c(c1)CNC(CCCO)C2` (centres undefined) gave a Ki of 59 µM.
Same read-out and setting: as for `O=[N+]([O-])c1ccc2c(c1)CNC(CCO)C2` (centres undefined), the figure is 46 µM.
Same read-out and setting: as for `OCCCC1Cc2ccc(Br)cc2CN1` (centres undefined), the figure is 4.8 µM.
In the case of `NS(=O)(=O)c1ccc2c(c1)CNCC2`, the pKi in test [1] came out at 3.4.
In the case of `O=[N+]([O-])c1ccc2c(c1)CNCC2`, the pKi in test [1] is 3.2.
On the same count and under the same terms, as for `Clc1ccc2c(c1Cl)CNCC2`, the figure is 6.52.
Molecule `OCCC1Cc2ccc(Br)cc2CN1` (centres undefined) yielded an inhibition constant (Ki) in test [2] of 1.3 µM.
Still for that read-out and setting: as for `OCC1Cc2ccc(Br)cc2CN1` (centres undefined), the figure is 1 µM.
In turn, `O=[N+]([O-])c1ccc2c(c1)CNC(CO)C2` (centres undefined) returned a pKi in test [1] of 3.9.
On the same count and under the same terms, as for `CC1Cc2ccc([N+](=O)[O-])cc2CN1` (centres undefined), the figure is 4.84.
The same measure, in the same setting: as for `O=[N+]([O-])c1ccc2c(c1)CNC(CF)C2` (centres undefined), the figure is 3.2.
